Experiments:
[1] = Antitumor activity against human prostate cancer cells after 48 hrs by SRB assay; type: functional, Cancer cell lines; conditions: for GI50 / TGI / LC50: Homo sapiens, Cancer cell lines, 48 h; for TGI: read-out: pTGI (converted)
How it was run: (§1)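 NCI 60-cell panel two-stage screen: a single-dose pass at 10^-5 M, then five-dose testing for active compounds. Compounds were dissolved in DMSO and tested at five 10-fold dilutions, the highest 10^-4 M (10^-3 M in some cases). Results are given as the negative log molar concentration at three end points: pGI50, pTGI (total growth inhibition) and pLC50. Means are panel-subtype averages.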

[2] = Antitumor activity against human Breast cancer cells after 48 hrs by SRB assay; type: functional, Cancer cell lines; conditions: for GI50 / TGI / LC50: Homo sapiens, Cancer cell lines, 48 h; for TGI: read-out: pTGI (converted); how it was run: as §1
[3] = Antitumor activity against human Colon cancer cells after 48 hrs by SRB assay; type: functional, Cancer cell lines; conditions: for GI50 / TGI / LC50 (50% lethal concentration): Homo sapiens, Cancer cell lines, 48 h; for TGI: read-out: pTGI (converted); how it was run: as §1
Melanoma cell = assay: Antitumor activity against human Melanoma cells after 48 hrs by SRB assay; type: functional; conditions: for CC50: read-out: pLC50 (the source's name) (converted); for TGI: read-out: pTGI (converted); how it was run: as §1
[4] = Antitumor activity against human ovarian cancer cells after 48 hrs by SRB assay; type: functional, Cancer cell lines; conditions: for GI50 / LC50 (concentration killing 50% of cells) / TGI: Homo sapiens, Cancer cell lines, 48 h; for TGI: read-out: pTGI (converted); how it was run: as §1
NSCLC = assay: Antitumor activity against human NSCLC cells after 48 hrs by SRB assay; type: functional; conditions: for GI50 / TGI / LC50: Homo sapiens, NSCLC, 48 h; for TGI: read-out: pTGI (converted); how it was run: as §1
[5] = Antitumor activity against human renal cancer cells after 48 hrs by SRB assay; type: functional, Cancer cell lines; conditions: for GI50 / LC50 (concentration killing 50% of cells) / TGI: Homo sapiens, Cancer cell lines, 48 h; for TGI: read-out: pTGI (converted); how it was run: as §1
Leukemia cell = assay: Antitumor activity against human Leukemia cells after 48 hrs by SRB assay; type: functional; conditions: for TGI: read-out: pTGI (converted); how it was run: as §1
[6] = Antitumor activity against human CNS cancer cells after 48 hrs by SRB assay; type: functional, Cancer cell lines; conditions: for TGI: read-out: pTGI (converted); how it was run: as §1
[7] = Homo sapiens, Melanoma cell, 48 h, read-out: pGI50 (converted)
[8] = Homo sapiens, Melanoma cell, 48 h
[9] = Homo sapiens, Leukemia cell, 48 h
[10] = Homo sapiens, Cancer cell lines, 48 h
[11] = Homo sapiens, Cancer cell lines, 48 h, read-out: pGI50 (converted)

Row | SMILES | GI [1] [µM] | GI50 [1] [µM] | GI [2] [µM] | GI50 [2] [µM] | TGI [2] [µM] | GI [3] [µM] | GI50 [3] [µM] | GI50 (Melanoma cell) [µM] | GI50 (Melanoma cell; [7]) [µM] | TGI (Melanoma cell; [8]) [µM] | GI [4] [µM] | GI50 [4] [µM] | GI (NSCLC) [µM] | GI50 (NSCLC) [µM] | TGI (NSCLC) [µM] | GI [5] [µM] | GI50 [5] [µM] | GI (Leukemia cell) [µM] | GI50 (Leukemia cell; [9]) [µM] | GI50 [6] [µM] | further results
1 | Cc1nn2c(/C=C3/C(=O)Nc4ccccc43)c(-c3ccc(Cl)cc3)nc2s1 | 12.3 | 12.3 | 16.98 | 17 | 42.7 | 18.62 | 18.6 | 19.95 | 20 | 35.5 | 25.7 | 25.7 | 19.05 | 19.1 | 45.7 | 17.78 | 17.8 | 17.78 | 17.8 | 3.24 | TGI [1]: 32.4 µM; TGI [3]: 44.7 µM; CC50 (Melanoma cell; [8]): 47.9 µM; LC50 (concentration killing 50% of cells) [5]: 46.8 µM; TGI [5]: 33.1 µM; LC50 [6, 10]: 38.9 µM; GI50 [6, 11]: 3.24 µM; TGI [6, 10]: 16.6 µM
2 | Cc1nn2c(/C=C3/C(=O)Nc4ccc(Cl)cc43)c(C)nc2s1 | 43.65 | 43.7 | 28.18 | 28.2 | 83.2 | 14.13 | 14.1 | 41.69 | 41.7 | 97.7 | 52.48 | 52.5 | 53.7 | 53.7 | 89.1 | 56.23 | 56.2 | 14.13 | 14.1 | 29.51 | TGI (Leukemia cell; [9]): 81.3 µM; GI50 [6, 11]: 29.5 µM; TGI [6, 10]: 97.7 µM
3 | Cc1cn2c(/C=C3/C(=O)Nc4ccc(O)cc43)c(-c3ccc(Cl)cc3)nc2s1 | 15.14 | 15.1 | 15.85 | 15.8 | 56.2 | 24.55 | 24.5 | 15.14 | 15.1 | 57.5 | 13.8 | 13.8 | 16.6 | 16.6 | 55 | 15.14 | 15.1 | 12.59 | 12.6 | 13.18 | LC50 [1]: 79.4 µM; TGI [1]: 50.1 µM; LC50 [2]: 95.5 µM; TGI [3]: 75.9 µM; CC50 (Melanoma cell; [8]): 89.1 µM; LC50 (concentration killing 50% of cells) [4]: 89.1 µM; TGI [4]: 44.7 µM; LC50 (NSCLC): 91.2 µM; LC50 (concentration killing 50% of cells) [5]: 87.1 µM; TGI [5]: 50.1 µM; LC50 (concentration killing 50% of cells) (Leukemia cell; [9]): 95.5 µM; TGI (Leukemia cell; [9]): 38.9 µM; LC50 [6, 10]: 81.3 µM; GI50 [6, 11]: 13.2 µM; TGI [6, 10]: 35.5 µM
4 | Cc1cn2c(/C=C3/C(=O)Nc4ccccc43)c(-c3ccc(Cl)cc3)nc2s1 | 9.77 | 9.77 | 6.46 | 6.46 | 17.8 | 10.23 | 10.2 | 9.55 | 9.55 | 19.1 | 10 | 10 | 8.13 | 8.13 | 17.8 | 3.31 | 3.31 | 18.2 | 18.2 | 6.76 | LC50 [1]: 28.8 µM; TGI [1]: 17 µM; LC50 [2]: 35.5 µM; LC50 (50% lethal concentration) [3]: 38.9 µM; TGI [3]: 21.4 µM; CC50 (Melanoma cell; [8]): 32.4 µM; LC50 (concentration killing 50% of cells) [4]: 39.8 µM; TGI [4]: 20.4 µM; LC50 (NSCLC): 38 µM; LC50 (concentration killing 50% of cells) [5]: 33.1 µM; TGI [5]: 18.6 µM; TGI (Leukemia cell; [9]): 44.7 µM; LC50 [6, 10]: 30.2 µM; GI50 [6, 11]: 6.76 µM; TGI [6, 10]: 15.1 µM
5 | Cc1cn2c(/C=C3/C(=O)Nc4ccc(F)cc43)c(C)nc2s1 | 9.55 | 9.55 | 4.47 | 4.47 | 23.4 | 2.4 | 2.4 | 6.31 | 6.31 | 35.5 | 7.24 | 7.24 | 8.13 | 8.13 | 42.7 | 11.48 | 11.5 | 4.57 | 4.57 | 6.03 | TGI [1]: 40.7 µM; TGI [3]: 40.7 µM; TGI [4]: 44.7 µM; TGI [5]: 40.7 µM; TGI (Leukemia cell; [9]): 23.4 µM; GI50 [6, 11]: 6.03 µM; TGI [6, 10]: 33.1 µM
6 | Cc1ccc(-c2nc3sc(C)cn3c2/C=C2/C(=O)Nc3ccc(Cl)cc32)cc1 | 22.39 | 22.4 | 12.59 | 12.6 | 38.9 | 18.62 | 18.6 | 14.79 | 14.8 | 31.6 | 14.45 | 14.5 | 13.49 | 13.5 | 37.2 | 12.59 | 12.6 | 22.91 | 22.9 | 6.61 | TGI [1]: 55 µM; LC50 [2]: 75.9 µM; LC50 (50% lethal concentration) [3]: 79.4 µM; TGI [3]: 43.7 µM; CC50 (Melanoma cell; [8]): 66.1 µM; LC50 (concentration killing 50% of cells) [4]: 74.1 µM; TGI [4]: 34.7 µM; LC50 (NSCLC): 69.2 µM; LC50 (concentration killing 50% of cells) [5]: 64.6 µM; TGI [5]: 32.4 µM; TGI (Leukemia cell; [9]): 72.4 µM; LC50 [6, 10]: 55 µM; GI50 [6, 11]: 6.61 µM; TGI [6, 10]: 20.4 µM
7 | COc1ccc2c(c1)/C(=C\c1c(-c3cc(OC)ccc3OC)nc3sc(C)cn13)C(=O)N2C | 30.9 | 30.9 | 28.84 | 28.8 | 95.5 | 33.11 | 33.1 | 25.12 | 25.1 | 56.2 | 25.7 | 25.7 | 28.84 | 28.8 | 89.1 | 30.9 | 30.9 | 15.85 | 15.8 | 23.99 | TGI [1]: 97.7 µM; TGI [3]: 81.3 µM; TGI [4]: 91.2 µM; TGI [5]: 97.7 µM; TGI (Leukemia cell; [9]): 63.1 µM; GI50 [6, 11]: 24 µM; TGI [6, 10]: 74.1 µM
8 | Cc1cn2c(/C=C3/C(=O)N(C)c4ccc(O)cc43)c(C)nc2s1 | 12.59 | 12.6 | 4.57 | 4.57 | 38 | 3.89 | 3.89 | 7.41 | 7.41 | 63.1 | 9.12 | 9.12 | 12.88 | 12.9 | 67.6 | 13.18 | 13.2 | 3.39 | 3.39 | 4.57 | TGI [3]: 56.2 µM; TGI [4]: 52.5 µM; TGI [5]: 85.1 µM; TGI (Leukemia cell; [9]): 27.5 µM; GI50 [6, 11]: 4.57 µM; TGI [6, 10]: 37.2 µM
